Results reported in ChEMBL document CHEMBL1944595, “1,4-diarylpiperazines and analogs as anti-tubercular agents: synthesis and biological evaluation” (Eur J Med Chem, 2012).
Values after ≈ are worked out from the molar mass of the structure shown.

What was measured:
Assay type in all cases: functional
[1] = tested on: Mycobacterium tuberculosis; experiment: Antibacterial activity against Mycobacterium tuberculosis H37Rv harboring pSMT1 encoding Vibrio harveyi luxAB gene at 0.1 uM after 7 days by luminometric analysis; conditions: 168 h, read-out: GI
Outline: (§1)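 Same extracellular assay. Bacteria seeded at 1000 RLU per well in Sauton + 10% FCS. Compounds added from 1 mM DMSO stocks to final 10, 1 or 0.1 per well. Incubated 7 days at 37 °C, 5% CO2. Wells harvested, washed four times with PBS and pooled. 1% n-decanal added and luminescence read over 10 s. Percent growth inhibition calculated against untreated control cultures.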

[2] = tested on: Mycobacterium tuberculosis; experiment: Antibacterial activity against Mycobacterium tuberculosis H37Rv harboring pSMT1 encoding Vibrio harveyi luxAB gene at 1 uM after 7 days by luminometric analysis; conditions: 168 h, read-out: GI; outline: as §1
[3] = tested on: Mycobacterium tuberculosis; experiment: Antibacterial activity against Mycobacterium tuberculosis H37Rv harboring pSMT1 encoding Vibrio harveyi luxAB gene at 10 uM after 7 days by luminometric analysis; conditions: 168 h, read-out: GI; outline: as §1
[4] = tested on: Mycobacterium tuberculosis; experiment: Antibacterial activity against Mycobacterium tuberculosis H37Rv harboring pSMT1 encoding Vibrio harveyi luxAB gene after 7 days by luminometric analysis; conditions: 168 h
[5] = tested on: Mycobacterium tuberculosis; experiment: Antibacterial activity against Mycobacterium tuberculosis H37Rv harboring pSMT1 encoding Vibrio harveyi luxAB gene infected in mouse J774.A1 cells at 2 uM after 5 days by luminometric analysis; conditions: J774.A1, 120 h, read-out: GI
Outline: (§2)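 J774.A1 macrophages seeded at 40 000 per well and rested overnight. Infected with 4000 RLU of luminescent H37Rv (MOI 0.1) in DMEM with penicillin/Fungizone, with compound dilutions added. Treated 5 days, then washed, given 1 h 1% gentamicin, and lysed with 1% Triton X-100. Lysate luminescence read over 10 s with n-decanal. Inhibition relative to untreated infected cells; six replicate cultures.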

[6] = tested on: Mycobacterium tuberculosis; experiment: Antibacterial activity against Mycobacterium tuberculosis H37Rv harboring pSMT1 encoding Vibrio harveyi luxAB gene infected in mouse J774.A1 cells at 0.5 uM after 5 days by luminometric analysis; conditions: J774.A1, 120 h, read-out: GI; outline: as §2
[7] = tested on: Mycobacterium tuberculosis; experiment: Antibacterial activity against Mycobacterium tuberculosis H37Rv harboring pSMT1 encoding Vibrio harveyi luxAB gene infected in mouse J774.A1 cells at 1 uM after 5 days by luminometric analysis; conditions: J774.A1, 120 h, read-out: GI; outline: as §2
[8] = tested on: Mycobacterium tuberculosis; experiment: Antimicrobial activity against multidrug-resistant Mycobacterium tuberculosis LAM1 by BACTEC 460-TB method
Outline: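 Clinical MDR LAM-1 isolate, resistant to isoniazid, rifampicin, rifabutin and prothionamide. Pre-cultured in 7H9-based BACTEC vial to growth index 300. 100 µL inoculated into a new vial with compound dilutions prepared in 7H9 + 10% OADC. GI read daily. MIC99 determined by comparison with an untreated culture diluted 100-fold at inoculation.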

Row | Compound | inhibition of growth at 0.1 µM [1] | inhibition of growth at 1 µM [2] | inhibition of growth at 10 µM [3] | MIC50 [4] | inhibition in vivo at 2 µM [5] | inhibition in vivo at 0.5 µM [6] | inhibition in vivo at 1 µM [7] | MIC99 [8]
1 | CCCNC(=N)c1ccc(N2CCN(c3ccccc3)CC2)cc1.Cl | < 10% | < 10% | 33% | 7.01 µM | 26.1% | 5.62% | 12.9% | –
2 | CCCCNC(=N)c1ccc(N2CCN(c3ccccc3)CC2)cc1.Cl | < 10% | < 10% | 66% | 2.16 µM | 50.6% | 25.6% | 31.6% | –
3 | O=[N+]([O-])c1ccc(NCCNc2ccc([N+](=O)[O-])cc2)cc1 | < 10% | < 10% | 16% | – | – | – | – | –
4 | CNC(=N)c1ccc(N2CCN(c3ccccc3)CC2)cc1.Cl | < 10% | < 10% | 16% | 15.9 µM | 14.9% | -0.8% | 6.43% | –
5 | O=[N+]([O-])c1cccc(NCCNc2cccc([N+](=O)[O-])c2)c1 | < 10% | < 10% | 13% | – | – | – | – | –
6 | CCC(CC)NC(=N)c1ccc(NCCNc2ccccc2)cc1 | 10% | 19% | 63% | – | – | – | – | –
7 | CCCCCCCNC(=N)c1ccc(N2CCN(c3ccccc3)CC2)cc1.Cl | 47% | 94% | 100% | 0.091 µM | 83.3% | 61.1% | 64.2% | 1.48 µM
8 | CCCCCCCCNC(=N)c1ccc(N2CCN(c3ccccc3)CC2)cc1.Cl | 61% | 94% | 100% | 0.072 µM | 71.6% | 15.2% | 31.1% | 1.17 µM
9 | Cl.N=C(N)c1ccc(N2CCN(c3ccccc3)CC2)cc1 | < 10% | < 10% | 14% | 29.6 µM | 1.83% | -0.47% | 0.41% | –
10 | CCNC(=N)c1ccc(N2CCN(c3ccccc3)CC2)cc1.Cl | < 10% | < 10% | 10% | 11.9 µM | 22.5% | 3.93% | 13.4% | –
11 | N=C(N)c1ccc(NCCNc2ccccc2)cc1 | < 10% | < 10% | < 100% | – | – | – | – | –
12 | N#Cc1ccc(N2CCN(c3ccccc3)CC2)cc1 | < 10% | < 10% | 23% | – | – | – | – | –
13 | CCC(CC)NC(=N)c1ccc(N2CCN(c3ccccc3)CC2)cc1 | < 10% | 19% | 67% | – | – | – | – | –
14 | CCCCCCNC(=N)c1ccc(NCCNc2ccccc2)cc1 | 23% | 48% | 93% | – | – | – | – | –
15 | CCCCCNC(=N)c1ccc(N2CCN(c3ccccc3)CC2)cc1.Cl | < 10% | 39% | 95% | 1.2 µM | 64.7% | 44.7% | 53.6% | 3.85 µM
16 | CCCCCCNC(=N)c1ccc(N2CCN(c3ccccc3)CC2)cc1.Cl | 49% | 91% | 99% | 0.264 µM | 88.1% | 67.1% | 79.2% | 2.11 µM
17 | O=[N+]([O-])c1ccccc1NCCNc1ccccc1[N+](=O)[O-] | < 10% | < 10% | < 10% | – | – | – | – | –
18 | N#Cc1ccccc1NCCNc1ccccc1C#N | < 10% | < 10% | < 10% | – | – | – | – | –
19 | CCCCCCCCCCCCNC(=N)c1ccc(N2CCN(c3ccccc3)CC2)cc1.Cl | 68% | 97% | 100% | 0.052 µM | 44.9% | 10.7% | 23.4% | 0.95 µM
20 | NNC(=O)c1ccncc1 [ISONIAZID] | 98% | 100% | 100% | 0.465 µM (≈ 0.0638 µg/mL) | 51.4% | 9.77% | 29.4% | –
21 | Nc1ccc(N2CCN(c3ccc(N)cc3)CC2)cc1 | < 10% | 10% | 27% | – | – | – | – | –
22 | N=C(NCCc1ccccc1)c1ccc(N2CCN(c3ccccc3)CC2)cc1 | < 10% | 56% | 97% | – | – | – | – | –
23 | O=[N+]([O-])c1ccc(N2CCN(c3ccc([N+](=O)[O-])cc3)CC2)cc1 | < 10% | 10% | 13% | – | – | – | – | –
24 | N#Cc1cccc(NCCNc2cccc(C#N)c2)c1 | < 10% | < 10% | < 10% | – | – | – | – | –
25 | N#Cc1ccc(N2CCN(c3ccc(C#N)cc3)CC2)cc1 | < 10% | < 10% | 22% | – | – | – | – | –
26 | O=[N+]([O-])c1ccc(N2CCN(c3ccccc3)CC2)cc1 | < 10% | < 10% | 26% | – | – | – | – | –
27 | N#Cc1ccc(NCCNc2ccc(C#N)cc2)cc1 | < 10% | < 10% | 10% | – | – | – | – | –
28 | Nc1ccc(N2CCN(c3ccccc3)CC2)cc1 | < 10% | < 10% | 30% | – | – | – | – | –
